Source: PubChem BioAssay
UCH37 DUB inh: blocks the human deubiquitinase UCH37; inhibition, % (concentration not given with the values); hit rate 0.33% among 330,000; AID 588478; purified proteasome/UCH37, Ub-AMC cleavage fluorescence;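 active = mean inhibition over replicate wells above about 20%, limit read from the data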;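 note: 0% = compound-free wells with enzyme and 100% = wells lacking proteasome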
Target sequence (Q9Y5K5 whole entry, looked up): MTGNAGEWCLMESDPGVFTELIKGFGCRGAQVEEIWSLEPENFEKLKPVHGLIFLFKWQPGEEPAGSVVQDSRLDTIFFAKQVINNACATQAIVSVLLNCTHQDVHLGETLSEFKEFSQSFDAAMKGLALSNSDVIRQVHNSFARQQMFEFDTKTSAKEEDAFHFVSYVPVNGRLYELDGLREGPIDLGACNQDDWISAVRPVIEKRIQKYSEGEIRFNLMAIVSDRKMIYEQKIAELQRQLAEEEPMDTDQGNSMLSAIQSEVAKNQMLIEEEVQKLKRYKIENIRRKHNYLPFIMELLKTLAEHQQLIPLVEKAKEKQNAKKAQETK
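Reagent: Ub-AMC substrate; assay system: Proteasome-associated human UCH37 deubiquitinase; controls: no-proteasome and no-compound wells; read-out: % inhibition of Ub-AMC cleavage fluorescence; timing: 30 min preincubation with enzyme, 25 min cleavage at room temperature; signal: AMC fluorescence from Ub-AMC cleavage, excitation 355 nm, emission 460 nm; buffer or medium: Tris-HCl pH 7.4 plus ovalbumin, ATP-MgCl2, DTT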
HDAC3 inh: inhibitors of human histone deacetylase 3; O15379; recombinant HDAC3, fluorogenic peptide/trypsin coupled, fluorescence; inhibition, % at 8.3 µM; hit rate 0.15% among 320,000; in the data active = inhibition above about 26%, passing the limit was not always enough; inconclusive = no clear call, values can overlap the other calls
ALR H2O2 inh: inhibitors of human sulfhydryl oxidase ALR. P55789. hit rate 3.8% among 290,000. purified ALR, DTT oxidation, H2O2 HRP-luminol luminescence. inhibition, % (no concentration beside the values);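 active = mean replicate inhibition above about 79%, with every replicate also reaching it, limit read from the data; inconclusive = only one of the two criteria met; inactive = mean below limit and not every replicate reaching it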
Target sequence (P55789 whole entry, looked up): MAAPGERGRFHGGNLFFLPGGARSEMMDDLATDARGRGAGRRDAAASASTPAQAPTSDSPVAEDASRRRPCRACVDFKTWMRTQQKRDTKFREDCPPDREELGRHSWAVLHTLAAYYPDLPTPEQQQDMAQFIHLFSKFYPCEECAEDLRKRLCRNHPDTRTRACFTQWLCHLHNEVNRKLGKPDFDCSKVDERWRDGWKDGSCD
M18AAP inhibitor: blocks P. falciparum M18 aspartyl aminopeptidase | inhibition, % at 7.35 µM | recombinant PfM18AAP, H-Glu-NHMec fluorogenic cleavage | AID 1822 | hit rate 1.2% among 290,000;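 active = inhibition above the campaign mean inhibition over all tested compounds plus 3 SD, cut at about 28% in these data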;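 note: 0% = plate median of test compound wells and 100% = 2 mM ZnCl2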
Rtt109 HAT inh: inhibitors of Candida albicans Rtt109/Vps75 histone acetyltransferase | Q5AAJ8 | purified Rtt109/Vps75, ThioGlo CoA-SH fluorescence, 4 h | inhibition, % at 34.9 µM | hit rate 0.16% among 330,000 | AID 540336;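 active = inhibition of at least 50% in every replicate; inconclusive = best replicate reaches 50% inhibition but some replicates fall short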
FAS-TE inh: inhibitors of human fatty acid synthase thioesterase domain; P49327; recombinant FAS-TE, OMFH fluorogenic substrate, fluorescence endpoint; inhibition, % at 15 µM; hit rate 0.67% among 360,000; AID 602261;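 active = compounds whose normalised, plate-corrected inhibition of enzyme fluorescence in the single-dose primary screen is 50% or more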;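 note: 0% = DMSO with enzyme and 100% = substrate without enzyme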
Numbers without * were called inactive; ? = inconclusive; nt = no result shown. A selection: hits, their analogues and other compounds. The true share with any hit is near 4.6%.

SMILES	UCH37 DUB inh	HDAC3 inh	ALR H2O2 inh	M18AAP inhibitor	Rtt109 HAT inh	FAS-TE inh
CN(C)P(=O)(C(Cl)=C(N1CCCCC1)N1CCCCC1)N(C)C	1.4	-6.1	98.4*	0.7	-1.8	-8.6
CNCCc1ccc(O)c(O)c1	1.4	-9.2	97.3*	nt	-1.9	-5.4
Cc1ccc(Cn2cc(C=O)c(-c3ccc(C)cc3)n2)cc1	4.4	-0.6	90.0*	-6.9	-1.8	15.3
CCCCCC(=NO)c1c(C)[nH]c2ccccc12	0.7	nt	nt	nt	nt	nt
Cn1c(O)c(C(=Nc2ccccc2)SCc2ccccc2Cl)c(=O)n(C)c1=O	4.0	8.0	96.3*	-11.2	-0.1	-6.4
O=C(NC1CC1)c1cn(Cc2ccccc2)nc1-c1ccccc1	4.4	nt	nt	nt	-10.2	-4.8
Cc1ccccc1-c1nc(CS(=O)CC(=O)N2CCC3(CC2)OCCO3)c(C)o1 (configuration not stated)	1.0	-3.3	99.8*	6.9	-14.5	-5.6
COc1ccc2c(c1)[C@]13CCCC[C@@H]1[C@H](C2)N(C)CC3	4.1	nt	nt	nt	nt	nt
O=C(CSc1ccccc1)N1CCC2(CC1)OCCO2	1.4	-0.3	-10.2	4.0	-5.3	-6.2
O=c1c2ccccc2[nH]c(=S)n1-c1ccc2c(c1)OCO2	5.8	-8.1	59.4	2.1	-4.1	5.7
COc1ccc(C(=O)ON=C(C(N)=O)P(=O)(OC(C)C)OC(C)C)cc1	4.3	nt	nt	nt	nt	nt
CCC(C)N1C(=O)NC(=O)C2(Cc3c(ccc4ccccc34)N(C)C2)C1=O (configuration not stated)	1.5	-1.7	92.6*	-0.8	9.7	4.1
COCCNC(=O)Cn1cc(/C=C2\C(=O)NC(=O)N(c3ccccc3F)C2=O)c2ccccc21	3.4	4.3	-1.2	5.9	3.8	-6.3
CNC(C)Cc1ccccc1Sc1ccc(O)cc1 (configuration not stated)	1.2	-1.4	99.1*	8.7	5.1	-6.3
Cc1cc(C)cc(N2C(=O)NC(=O)/C(=C\c3cccn3-c3ccc(Cl)cc3)C2=O)c1	-0.2	0.3	97.8*	1.7	5.7	-6.1
C#CC1(O)CCC2C3CCC4=CC(=NOCC(=O)NCC(=O)NC(C(=O)O)C(C)C)CC[C@]4(C)C3CC[C@@]21C (some centres not stated)	0.5	nt	nt	nt	nt	nt
CCn1c(O)c(/C=N/NC(=O)c2ccccc2)c(=O)[nH]c1=S	-27.2	-3.1	6.8	-5.8	-2.2	25.0
Cc1cc(C)cc(N2C(=O)NC(=O)/C(=C\c3cccn3-c3ccccc3)C2=O)c1	nt	-4.1	51.2	5.3	-8.9	-8.2
CN1CCN(c2ccc([N+](=O)[O-])c(NN=C3CN4CCC3CC4)c2)CC1	8.0	nt	nt	nt	nt	nt
C=CCN1C(=O)NC(=O)/C(=C\c2ccc(-c3ccccc3[N+](=O)[O-])o2)C1=O	8.9	1.2	98.3*	10.2	16.5	-11.4
CCCC/C(=N/O)c1c(C)[nH]c2ccccc12	nt	2.7	98.8*	-2.2	-5.4	-2.4
C=CCn1c(O)c(C(C)=Nc2ccc(N(C)C)cc2)c(=O)[nH]c1=O	4.6	10.2	5.4	30.5*	1.5	-7.1
N#Cc1c(N=CC2C(=O)NC(=S)NC2=O)sc2c1CCCC2	12.0	nt	nt	nt	nt	nt
CCN(CC)c1ccc(N=Cc2c(O)n(-c3ccccc3)c(=O)[nH]c2=O)cc1	3.9	13.5	81.4*	17.7	4.5	-12.6
C=C1[C@@H](O)[C@]23C[C@@H]1[C@@H](O)C[C@H]2[C@@]12C4[C@@H]3C[C@@H]1[C@@](C)(CC[C@@H]2O)CN4CC	3.4	nt	nt	nt	nt	nt
SMILES	UCH37 DUB inh	HDAC3 inh	ALR H2O2 inh	M18AAP inhibitor	Rtt109 HAT inh	FAS-TE inh
CCC12C=CCN3CCC4(c5cc(Br)c(OC)cc5N(C)C4C(O)(C(=O)OC)C1OC(C)=O)C32 (configuration not stated)	6.4	0.3	84.7*	3.5	-5.8	-0.8
COCCNC(=O)Cn1cc(/C=C2\C(=O)NC(=O)N(c3cccc(C)c3C)C2=O)c2ccccc21	4.4	2.2	92.2*	17.6	-2.4	-6.8
CCC12CN3CCN(CC(C3)C1=NNC(=O)c1ccncc1)C2	-0.7	nt	nt	nt	nt	nt
COc1ccccc1-n1c(O)c(/C=N/NC(=S)Nc2ccccc2)c(=O)[nH]c1=S	7.2	-0.9	91.9*	6.5	9.1	-0.9
Cc1cnc(-n2c(=S)[nH]c3ccccc3c2=O)s1	nt	0.6	96.7*	nt	?	-2.0
C=CCn1c(O)c(C(CC)=Nc2ccc(N(CC)CC)cc2)c(=O)[nH]c1=O	6.1	-7.6	57.1	28.8*	0.8	-2.9
C=CCn1c(O)c(/C(C)=N/N2CCCCCC2)c(=O)[nH]c1=O	6.4	1.8	32.1	-3.7	-4.3	-1.6
C(#CCN1CCOCC1)COC/C=C/c1ccccc1	-9.7	1.2	-3.8	31.3*	-41.2	-0.9
C=CCn1c(O)c(C(CC)=Nc2ccc(NC(C)=O)cc2)c(=O)[nH]c1=O	9.0	-5.0	4.8	13.0	-11.5	-1.6
C=CCn1c(O)c(/C=N/NC(=O)CCCC)c(=O)[nH]c1=S	nt	4.2	90.0*	-4.5	10.3	-1.6
O=C(N1CCCCCC1)N1CC1	-0.6	nt	nt	nt	0.3	-3.6
COc1ccc2c(c1)CC1(CN2C)C(=O)NC(=O)N(CCc2ccccc2)C1=O (configuration not stated)	1.5	1.0	-24.6	7.1	-0.8	0.1
CC(=O)N1CCN(C(=O)COc2ccc(N(C)S(=O)(=O)c3cccs3)cc2)CC1	-1.5	-0.6	-12.3	-3.5	-10.4	-2.0
Cc1ccsc1-c1nc(CSCC(=O)N2CCC3(CC2)OCCO3)c(C)o1	-3.9	-11.5	98.8*	0.4	-28.5	-0.5
NC(=N[N+](=O)[O-])N1CCN(C(=O)c2ccccn2)CC1	1.1	nt	nt	nt	nt	nt
CCCCC/C(=N/O)c1c(C)[nH]c2ccccc12	nt	13.1	99.1*	0.9	-5.3	-62.2
CCCC(=NO)c1c[nH]c2ccccc12	-5.1	nt	nt	nt	nt	nt
Cc1[nH]c2ccccc2c1C1=CCNCC1	1.3	-4.7	93.9*	-5.6	-7.4	-20.5
CCN(CC)c1ccc(CC2C(=O)N(C)C(=O)N(C)C2=O)cc1	8.5	1.5	98.8*	12.9	-0.4	-0.4
CCN(CC)c1ccc(N=Cc2c(O)n(-c3ccccc3C)c(=O)[nH]c2=O)cc1	7.7	0.9	98.5*	22.5	11.8	-24.0
NC(=N[N+](=O)[O-])N1CCN(C(=O)OC2CCCC2)CC1	1.0	nt	nt	nt	nt	nt
Cc1cc(N=Nc2ccccc2C)ccc1N	8.5	5.3	85.8*	nt	nt	15.5
C=CCN1C(=O)/C(=C/c2ccc(N3CCOCC3)o2)C(=O)NC1=S	10.7	10.7	12.1	-2.2	-1.4	-14.0
CC(=O)O[C@@H]1C=C[C@](C)(O)C[C@@H](C)CC=C[C@H]2[C@H](O)C(C)=C(C)[C@H]3[C@H](Cc4ccccc4)NC(=O)[C@@]123	3.2	nt	nt	nt	nt	nt
NC(N)=NN=Cc1cn(-c2ccccc2)nc1-c1cccs1	-9.4	nt	nt	nt	nt	nt
C=CCn1c(O)c(C(C)=Nc2cc(OC)ccc2OC)c(=O)[nH]c1=O	4.5	0.6	-21.5	6.0	-4.7	-12.3
C=CCn1c(O)c(C(C)=Nc2ccc(N(CC)CC)cc2)c(=O)[nH]c1=O	2.1	-6.5	6.5	29.4*	4.0	-5.9
